# According to the M2OR odorant receptor database:
# Legend:
# Details in all cases: stereoisomer not certain
# OR51E1 (Homo sapiens) [1] = target: T1, OR51E1 (Homo sapiens) (UniProt Q8TCB6)
# T1 sequence (whole entry): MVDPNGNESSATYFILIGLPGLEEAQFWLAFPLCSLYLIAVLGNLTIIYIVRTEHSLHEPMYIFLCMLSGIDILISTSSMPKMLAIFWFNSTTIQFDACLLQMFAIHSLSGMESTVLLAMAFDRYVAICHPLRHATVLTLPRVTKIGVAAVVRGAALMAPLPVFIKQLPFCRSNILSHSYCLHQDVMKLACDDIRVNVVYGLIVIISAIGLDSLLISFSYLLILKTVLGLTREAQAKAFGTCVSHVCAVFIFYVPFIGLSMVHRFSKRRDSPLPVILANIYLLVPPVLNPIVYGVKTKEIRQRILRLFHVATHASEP
# Summary of the method: (§1)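 Whether a receptor–molecule pair is responsive (active) rests on the original authors' judgment that its measured signal was statistically different from baseline. Pairs without that judgment are non-responsive (inactive). Sources used varied assay methods, commonly transient luciferase assays in mammalian cell lines.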
# OR51E2 (Homo sapiens) = target: T2, OR51E2 (Homo sapiens) (UniProt Q9H255)
# T2 sequence (whole entry): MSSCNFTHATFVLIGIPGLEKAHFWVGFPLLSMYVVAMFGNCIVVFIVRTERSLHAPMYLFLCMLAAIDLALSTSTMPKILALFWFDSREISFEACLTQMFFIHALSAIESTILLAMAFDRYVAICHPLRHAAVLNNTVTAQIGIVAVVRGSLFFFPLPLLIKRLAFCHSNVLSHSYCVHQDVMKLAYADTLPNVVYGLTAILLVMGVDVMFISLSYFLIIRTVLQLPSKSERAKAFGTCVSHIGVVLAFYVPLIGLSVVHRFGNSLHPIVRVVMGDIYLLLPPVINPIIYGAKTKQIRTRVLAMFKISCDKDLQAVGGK
# Summary of the method: as §1
# OR51D1 (Homo sapiens) = target: T3, OR51D1 (Homo sapiens) (UniProt Q8NGF3)
# T3 sequence (whole entry): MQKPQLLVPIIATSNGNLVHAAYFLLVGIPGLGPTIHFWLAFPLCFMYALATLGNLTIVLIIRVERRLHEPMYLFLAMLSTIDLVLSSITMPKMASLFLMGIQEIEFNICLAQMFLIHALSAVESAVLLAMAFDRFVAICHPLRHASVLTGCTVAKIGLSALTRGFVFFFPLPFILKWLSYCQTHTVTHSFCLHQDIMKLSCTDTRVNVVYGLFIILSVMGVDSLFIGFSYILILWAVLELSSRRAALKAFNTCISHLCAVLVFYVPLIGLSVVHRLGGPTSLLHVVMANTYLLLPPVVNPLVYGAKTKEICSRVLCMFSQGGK
# Summary of the method: as §1
# OR51E1 (Homo sapiens) [2] = target: T4, OR51E1 (Homo sapiens) (UniProt Q8TCB6); remark: listed apart in the source
# T4 sequence (whole entry): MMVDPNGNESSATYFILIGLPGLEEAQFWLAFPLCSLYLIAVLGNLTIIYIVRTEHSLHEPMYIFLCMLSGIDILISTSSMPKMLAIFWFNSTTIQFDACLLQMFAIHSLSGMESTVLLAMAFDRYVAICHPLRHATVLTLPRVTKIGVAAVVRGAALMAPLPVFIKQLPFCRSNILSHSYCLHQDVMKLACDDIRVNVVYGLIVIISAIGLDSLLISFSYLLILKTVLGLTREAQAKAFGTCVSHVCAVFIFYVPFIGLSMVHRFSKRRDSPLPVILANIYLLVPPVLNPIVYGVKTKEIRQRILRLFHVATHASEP
# Summary of the method: as §1
# OR51F2 (Homo sapiens) = target: T5, OR51F2 (Homo sapiens) (UniProt Q8NH61)
# T5 sequence (whole entry): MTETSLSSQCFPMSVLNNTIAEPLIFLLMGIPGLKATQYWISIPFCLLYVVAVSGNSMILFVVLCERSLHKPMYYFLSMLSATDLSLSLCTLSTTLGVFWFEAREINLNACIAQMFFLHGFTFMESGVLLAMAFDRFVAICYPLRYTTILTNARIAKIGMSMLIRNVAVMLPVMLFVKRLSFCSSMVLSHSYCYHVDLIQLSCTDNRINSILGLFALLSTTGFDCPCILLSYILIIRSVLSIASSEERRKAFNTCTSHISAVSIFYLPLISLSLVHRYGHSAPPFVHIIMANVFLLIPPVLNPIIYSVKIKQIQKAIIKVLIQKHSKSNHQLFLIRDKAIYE
# Summary of the method: as §1
# OR51G1 (Homo sapiens) = target: T6, OR51G1 (Homo sapiens) (UniProt Q8NGK1)
# T6 sequence (whole entry): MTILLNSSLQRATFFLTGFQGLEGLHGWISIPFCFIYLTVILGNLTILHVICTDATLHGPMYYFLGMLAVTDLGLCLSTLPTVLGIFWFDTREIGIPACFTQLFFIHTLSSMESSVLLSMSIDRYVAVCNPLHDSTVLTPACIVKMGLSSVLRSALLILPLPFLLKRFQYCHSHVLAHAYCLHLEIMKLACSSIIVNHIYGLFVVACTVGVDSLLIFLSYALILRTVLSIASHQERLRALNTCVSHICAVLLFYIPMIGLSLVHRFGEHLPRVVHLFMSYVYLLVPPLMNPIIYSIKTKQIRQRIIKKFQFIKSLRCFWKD
# Summary of the method: as §1
# OR51G2 (Homo sapiens) = target: T7, OR51G2 (Homo sapiens) (UniProt Q8NGK0)
# T7 sequence (whole entry): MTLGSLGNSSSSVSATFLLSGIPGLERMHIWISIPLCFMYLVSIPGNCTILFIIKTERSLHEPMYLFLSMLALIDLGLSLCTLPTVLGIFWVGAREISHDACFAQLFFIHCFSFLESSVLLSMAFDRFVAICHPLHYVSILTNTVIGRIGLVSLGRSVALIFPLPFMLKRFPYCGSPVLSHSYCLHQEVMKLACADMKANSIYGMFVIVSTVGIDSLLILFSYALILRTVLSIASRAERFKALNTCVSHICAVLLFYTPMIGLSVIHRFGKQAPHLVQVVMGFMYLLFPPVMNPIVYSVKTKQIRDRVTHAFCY
# Summary of the method: as §1
# OR51I1 (Homo sapiens) = target: T8, OR51I1 (Homo sapiens) (UniProt Q9H343)
# T8 sequence (whole entry): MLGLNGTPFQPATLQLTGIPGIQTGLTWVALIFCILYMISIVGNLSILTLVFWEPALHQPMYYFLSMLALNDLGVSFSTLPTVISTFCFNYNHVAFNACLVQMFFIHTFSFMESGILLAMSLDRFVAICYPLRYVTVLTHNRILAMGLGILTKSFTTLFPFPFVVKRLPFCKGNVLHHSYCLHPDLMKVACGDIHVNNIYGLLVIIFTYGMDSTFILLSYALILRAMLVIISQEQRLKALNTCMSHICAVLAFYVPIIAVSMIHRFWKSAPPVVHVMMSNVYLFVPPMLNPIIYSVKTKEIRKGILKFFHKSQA
# Summary of the method: as §1
# OR51F1 (Homo sapiens) = target: T9, OR51F1 (Homo sapiens) (UniProt A6NGY5)
# T9 sequence (whole entry): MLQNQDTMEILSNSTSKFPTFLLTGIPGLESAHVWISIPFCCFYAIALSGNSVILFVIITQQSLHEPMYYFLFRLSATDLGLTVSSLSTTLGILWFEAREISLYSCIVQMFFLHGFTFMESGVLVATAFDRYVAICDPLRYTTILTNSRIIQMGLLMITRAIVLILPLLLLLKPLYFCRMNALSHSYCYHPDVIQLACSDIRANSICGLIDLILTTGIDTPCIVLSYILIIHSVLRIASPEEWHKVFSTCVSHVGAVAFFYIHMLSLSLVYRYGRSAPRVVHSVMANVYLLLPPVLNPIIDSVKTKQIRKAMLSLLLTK
# Summary of the method: as §1
# OR51H1 (Homo sapiens) = OR51H1 (Homo sapiens) (UniProt Q8NH63)
# Sequence of OR51H1 (Homo sapiens) (Q8NH63 whole entry): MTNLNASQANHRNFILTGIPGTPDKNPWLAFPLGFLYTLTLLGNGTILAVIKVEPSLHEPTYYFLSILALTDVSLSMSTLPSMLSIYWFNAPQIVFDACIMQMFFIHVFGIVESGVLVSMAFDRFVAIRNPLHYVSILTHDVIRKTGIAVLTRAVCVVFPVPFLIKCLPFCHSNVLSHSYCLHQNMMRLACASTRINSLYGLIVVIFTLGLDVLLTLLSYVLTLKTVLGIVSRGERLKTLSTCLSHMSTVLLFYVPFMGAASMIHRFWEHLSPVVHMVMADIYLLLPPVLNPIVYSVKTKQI
# Summary of the method: as §1
# 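Note: active if original authors judged signal statistically different from baseline.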
smiles,measurement,setting,value
COc1cc(C(=O)O)ccc1O,odorant receptor agonist call,OR51E1 (Homo sapiens) [1],inactive
same,odorant receptor agonist call,OR51E2 (Homo sapiens),inactive
CC1=NC(C)C(C)S1 (configuration not stated),odorant receptor agonist call,OR51D1 (Homo sapiens),inactive
same,odorant receptor agonist call,OR51E1 (Homo sapiens) [2],inactive
same,odorant receptor agonist call,OR51E2 (Homo sapiens),inactive
same,odorant receptor agonist call,OR51F2 (Homo sapiens),inactive
same,odorant receptor agonist call,OR51G1 (Homo sapiens),inactive
same,odorant receptor agonist call,OR51G2 (Homo sapiens),inactive
same,odorant receptor agonist call,OR51I1 (Homo sapiens),inactive
CC(=O)c1c(C)c([N+](=O)[O-])c(C(C)(C)C)c([N+](=O)[O-])c1C,odorant receptor agonist call,OR51D1 (Homo sapiens),inactive
same,odorant receptor agonist call,OR51E2 (Homo sapiens),inactive
same,odorant receptor agonist call,OR51F1 (Homo sapiens),inactive
same,odorant receptor agonist call,OR51F2 (Homo sapiens),inactive
same,odorant receptor agonist call,OR51G1 (Homo sapiens),inactive
same,odorant receptor agonist call,OR51G2 (Homo sapiens),inactive
same,odorant receptor agonist call,OR51H1 (Homo sapiens),inactive
same,odorant receptor agonist call,OR51I1 (Homo sapiens),inactive
CCCCCCCCCCCC(=O)O,odorant receptor agonist call,OR51E1 (Homo sapiens) [1],inactive
CCOC(=O)C(C)C,odorant receptor agonist call,OR51E1 (Homo sapiens) [1],inactive
same,odorant receptor agonist call,OR51E2 (Homo sapiens),inactive
CC1=C(O)C(=O)C(C)O1 (configuration not stated),odorant receptor agonist call,OR51D1 (Homo sapiens),inactive
same,odorant receptor agonist call,OR51E1 (Homo sapiens) [2],inactive
same,odorant receptor agonist call,OR51E2 (Homo sapiens),inactive
same,odorant receptor agonist call,OR51F2 (Homo sapiens),inactive
same,odorant receptor agonist call,OR51G1 (Homo sapiens),inactive
same,odorant receptor agonist call,OR51G2 (Homo sapiens),inactive
same,odorant receptor agonist call,OR51I1 (Homo sapiens),inactive
CCCCCC(S)C(C)CO (configuration not stated),odorant receptor agonist call,OR51D1 (Homo sapiens),inactive
same,odorant receptor agonist call,OR51E1 (Homo sapiens) [1],inactive
same,odorant receptor agonist call,OR51E2 (Homo sapiens),inactive
same,odorant receptor agonist call,OR51F1 (Homo sapiens),inactive
same,odorant receptor agonist call,OR51F2 (Homo sapiens),inactive
same,odorant receptor agonist call,OR51G1 (Homo sapiens),inactive
same,odorant receptor agonist call,OR51G2 (Homo sapiens),inactive
same,odorant receptor agonist call,OR51I1 (Homo sapiens),inactive
CCCCCCCCCCCCCC(=O)O,odorant receptor agonist call,OR51E1 (Homo sapiens) [1],inactive
CCC(C)CC(=O)O (configuration not stated),odorant receptor agonist call,OR51E1 (Homo sapiens) [1],active
CCC1OC(C)=C(O)C1=O (configuration not stated),odorant receptor agonist call,OR51D1 (Homo sapiens),inactive
same,odorant receptor agonist call,OR51E1 (Homo sapiens) [2],inactive
same,odorant receptor agonist call,OR51E2 (Homo sapiens),inactive
same,odorant receptor agonist call,OR51F2 (Homo sapiens),inactive
same,odorant receptor agonist call,OR51G1 (Homo sapiens),inactive
same,odorant receptor agonist call,OR51G2 (Homo sapiens),inactive
same,odorant receptor agonist call,OR51I1 (Homo sapiens),inactive
CC1CCCCCCCCCCCCC(=O)C1 (configuration not stated),odorant receptor agonist call,OR51D1 (Homo sapiens),inactive
same,odorant receptor agonist call,OR51E2 (Homo sapiens),inactive
same,odorant receptor agonist call,OR51F1 (Homo sapiens),inactive
same,odorant receptor agonist call,OR51F2 (Homo sapiens),inactive
same,odorant receptor agonist call,OR51G1 (Homo sapiens),inactive
same,odorant receptor agonist call,OR51G2 (Homo sapiens),inactive
same,odorant receptor agonist call,OR51H1 (Homo sapiens),inactive
same,odorant receptor agonist call,OR51I1 (Homo sapiens),inactive
